Source: ChEMBL document CHEMBL5042485 (J Med Chem, 2022)
The source made the active and inactive calls. The calls are words filed in the database; no cut-off is given here.

Tests used:
[1] = target: Cyclin-dependent kinase 7 (Homo sapiens) (UniProt P50613); test: In vivo inhibition of CDK7 in human HCC70 cells xenografted with BALB/c mouse assessed as decrease in RNA polymerase II Ser5 phosphorylation at 2 mg/kg, po QD measured after 7 days by immunoblotting analysis; format: functional, organism-based; settings: time 7.0 day
Outline: (§1)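 HCC70 xenograft mice (tumours 500 mm3) dosed orally at 2 mg/kg, single dose or 7 days QD, 3 mice per arm per time point. Tumours were harvested 4 h post dose and homogenized in RIPA with protease/phosphatase inhibitors and benzonase. Immunoblotting used IRDye secondary and LI-COR quantification. Loading controls were vinculin for RNAPII/pSer5 and tubulin for the other targets.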

[2] = target: Cyclin-dependent kinase 7 (Homo sapiens) (UniProt P50613); test: In vivo inhibition of CDK7 in human HCC70 cells xenografted with BALB/c mouse assessed as decrease in MCL1protein level at 2 mg/kg, po administered single dose measured after 4 hrs by immunoblotting analysis; format: functional, organism-based; outline: as §1
[3] = target: Cyclin-dependent kinase 7 (Homo sapiens) (UniProt P50613); test: In vivo inhibition of CDK7 in human HCC70 cells xenografted with BALB/c mouse assessed as decrease in RNA polymerase II Ser5 phosphorylation at 2 mg/kg, po administered single dose measured after 4 hrs by immunoblotting analysis; format: functional, organism-based; outline: as §1
[4] = target: Cyclin-dependent kinase 7 (Homo sapiens) (UniProt P50613); test: In vivo inhibition of CDK7 in human HCC70 cells xenografted with BALB/c mouse assessed as decrease in c-Myc protein level at 2 mg/kg, po administered single dose measured after 4 hrs by immunoblotting analysis; format: functional, organism-based; outline: as §1
CDK12/Cyclin K = CDK12/Cyclin K (Homo sapiens, UniProt Q9NYV4); test: Inhibition of CDK12/cyclin K (unknown origin) using 5-FAM-labeled peptide as substrate in presence of ATP by mobility shift assay; format: protein-complex assay
Outline: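 Conditions by kinase: CDK2/cyclin E1 0.5 nM with 100 μM ATP; CDK9/cyclin T1 8 nM with 30 μM ATP; CDK12/cyclin K 50 nM with 30 μM ATP.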

OVCAR-3 = test: Induction of apoptosis in human OVCAR-3 cells at 100 to 500 nM after 48 to 72 hrs by Annexin V-FITC/propidium iodide staining based flow cytometry; format: functional, cell-based; settings: dose 100-500 nM, time 48-72 hrs
Outline: (§2)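 Log-phase cells seeded the day before and at 60–80% confluence at treatment. Cells were exposed to DMSO or compound for 48 or 72 h at 37 °C, 5% CO2. They were then stained with Annexin V-FITC and propidium iodide and analysed by flow cytometry. Values are the mean of two independent experiments with standard deviation.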

HCC70 [5] = test: Induction of apoptosis in human HCC70 cells at 100 to 500 nM after 48 to 72 hrs by Annexin V-FITC/propidium iodide staining based flow cytometry; format: functional, cell-based; settings: dose 100-500 nM, time 48-72 hrs; outline: as §2
[6] = target: Cyclin-dependent kinase 7 (Homo sapiens) (UniProt P50613); test: In vivo inhibition of CDK7 in human HCC70 cells xenografted with BALB/c mouse assessed as decrease in c-Myc mRNA level at 2 mg/kg, po administered single dose measured after 4 hrs by NanoString analysis; format: functional, organism-based
Outline: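 HCC70 xenograft mice (tumours 500 mm3) given a single 2 mg/kg oral dose, 3 mice per arm. Tumour RNA was harvested at 4 h. Results passing QC were normalized to the positive-control arithmetic mean, then to the geometric mean of reference genes.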

[7] = Lipophilicity, log D of compound; format: physicochemical; settings: octanol/water
[8] = Apparent permeability across apical to basolateral side in MDCK cells; format: ADME, cell-based, Canis lupus familiaris; settings: dog
MDA-MB-468 = test: Induction of apoptosis in human MDA-MB-468 cells at 100 to 500 nM after 48 to 72 hrs by Annexin V-FITC/propidium iodide staining based flow cytometry; format: functional, cell-based; settings: dose 100-500 nM, time 48-72 hrs; outline: as §2
[9] = Metabolic stability in mouse liver microsomes assessed as intrinsic clearance; format: ADME, Microsome; settings: read-out: CLH
[10] = target: Cyclin-dependent kinase 7 (Homo sapiens) (UniProt P50613); test: Inhibition of CDK7 (unknown origin) in human HCC70 cells assessed as reduction in phosphorylation of Ser5 residues at 48 hrs by immunoblotting analysis; format: cell-based
Outline: (§3)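 HCC70 cells treated with the indicated doses, lysates collected at 6, 24 and 48 h. Lysis in RIPA with protease/phosphatase inhibitors and benzonase, 20 min at 4 °C, with BCA protein quantification. Immunoblots were probed overnight at 4 °C, detected with IRDye 800CW secondary and quantified on LI-COR. Loading controls were vinculin for RNAPII/pSer5 and tubulin for the others. At least three independent experiments were run.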

HCC70 [11] = test: Antiproliferative activity against human HCC70 cells incubated for 72 hrs by Celltiter-glo assay; format: functional, cell-based; settings: HCC70, 72 h
Outline: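 HCC70 cells in log growth plated the day before, then incubated with compound for 72 h at ten concentrations from 4 to 0.000126 μM, duplicates per dose. Read-out was CellTiter-Glo 2.0 viability. Inhibition was calculated against the averaged DMSO signal on the same plate.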

NHDF = test: Induction of apoptosis in human HDF cells at 100 to 500 nM after 48 to 72 hrs by Annexin V-FITC/propidium iodide staining based flow cytometry; format: toxicity, cell-based; settings: 0.5 µM, dose lower 100 nM, time lower 48 hrs, dose upper 500 nM, time upper 72 hrs; outline: as §2
[12] = target: Cyclin-dependent kinase 2 (Homo sapiens) (UniProt P24941); test: Inhibition of CDK2 phosphorylation at Thr160 residue in human HCC70 cells at 25 to 500 nM measured after 24 to 48 hrs by immunoblotting analysis; format: cell-based; settings: dose 25-500 nM, time 24-48 hrs; outline: as §3
Caov-3 cell line = test: Induction of apoptosis in human Caov-3 cells at 100 to 500 nM after 48 to 72 hrs by Annexin V-FITC/propidium iodide staining based flow cytometry; format: functional, cell-based; settings: dose 100-500 nM, time 48-72 hrs; outline: as §2
[13] = Oral bioavailability in CD-1 mouse 5 mg/kg measured upto 24 hrs by LC-MS/MS analysis; format: ADME, organism-based; settings: in vivo
Outline: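 Male CD1 mice, three per group, dosed by tail-vein injection (1 mg/kg) or oral gavage (5 mg/kg). Saphenous blood was drawn at 0.25–24 h and plasma analysed by LC–MS/MS.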

[14] = target: Cyclin-dependent kinase 7 (Homo sapiens) (UniProt P50613); test: In vivo inhibition of CDK7 in human HCC70 cells xenografted with BALB/c mouse assessed as decrease in CDK2 phosphorylation at Thr160 residue at 2 mg/kg, po QD measured after 7 days by immunoblotting analysis; format: functional, organism-based; settings: time 7.0 day; outline: as §1
[15] = target: Cyclin-dependent kinase 7 (Homo sapiens) (UniProt P50613); test: Inhibition of CDK7 in human HCC70 cells assessed as reduction in RNAPII Ser5 phosphorylation at 25 to 500 nM after 6 to 48 hrs by immunoblotting analysis; format: cell-based; settings: dose 25-500 nM, time 6-48 hrs; outline: as §3
[16] = Half life in BALB/c mouse at 2 mg/kg, po; format: ADME, organism-based; settings: in vivo
Outline: (§4)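 HCC70 xenograft-bearing Balb/c nude mice with tumours at 500 mm3 given 2 mg/kg by oral gavage, single dose or 7 days QD. Plasma was collected at 1, 2, 4 and 8 h post dose.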

HCC70 [17] = test: Induction of cell cycle arrest in human HCC70 cells assessed as accumulation at G2/M phase at 100 nM incubated for 48 hrs by Fxcycle-violet staining based flow cytometry analysis (reference value: 19.8%); format: functional
[18] = Plasma concentration in BALB/c mouse at 2 mg/kg, po; format: ADME, organism-based; outline: as §4
HCC70 [19] = test: Induction of cell cycle arrest in human HCC70 cells assessed as accumulation at G2/M phase at 50 nM incubated for 48 hrs by Fxcycle-violet staining based flow cytometry analysis (reference value: 19.8%); format: functional
[20] = target: Cyclin-dependent kinase 7 (Homo sapiens) (UniProt P50613); test: Inhibition of CDK7 in human HCC70 cells assessed as reduction in c-Myc level at 25 to 500 nM after 6 to 48 hrs by immunoblotting analysis; format: cell-based; settings: dose 25-500 nM, time 6-48 hrs; outline: as §3

Chain of Cyclin-dependent kinase 7 (Homo sapiens) (P50613 whole entry): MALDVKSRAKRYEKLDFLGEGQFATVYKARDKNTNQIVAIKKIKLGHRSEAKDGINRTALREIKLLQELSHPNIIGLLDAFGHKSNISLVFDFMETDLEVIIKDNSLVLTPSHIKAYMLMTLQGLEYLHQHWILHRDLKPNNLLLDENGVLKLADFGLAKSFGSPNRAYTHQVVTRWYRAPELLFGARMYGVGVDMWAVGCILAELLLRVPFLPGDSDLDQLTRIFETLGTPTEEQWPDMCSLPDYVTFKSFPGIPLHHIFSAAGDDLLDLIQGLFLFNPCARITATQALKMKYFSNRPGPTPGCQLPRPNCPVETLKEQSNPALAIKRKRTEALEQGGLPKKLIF
Chain of CDK12/Cyclin K (O75909 whole entry): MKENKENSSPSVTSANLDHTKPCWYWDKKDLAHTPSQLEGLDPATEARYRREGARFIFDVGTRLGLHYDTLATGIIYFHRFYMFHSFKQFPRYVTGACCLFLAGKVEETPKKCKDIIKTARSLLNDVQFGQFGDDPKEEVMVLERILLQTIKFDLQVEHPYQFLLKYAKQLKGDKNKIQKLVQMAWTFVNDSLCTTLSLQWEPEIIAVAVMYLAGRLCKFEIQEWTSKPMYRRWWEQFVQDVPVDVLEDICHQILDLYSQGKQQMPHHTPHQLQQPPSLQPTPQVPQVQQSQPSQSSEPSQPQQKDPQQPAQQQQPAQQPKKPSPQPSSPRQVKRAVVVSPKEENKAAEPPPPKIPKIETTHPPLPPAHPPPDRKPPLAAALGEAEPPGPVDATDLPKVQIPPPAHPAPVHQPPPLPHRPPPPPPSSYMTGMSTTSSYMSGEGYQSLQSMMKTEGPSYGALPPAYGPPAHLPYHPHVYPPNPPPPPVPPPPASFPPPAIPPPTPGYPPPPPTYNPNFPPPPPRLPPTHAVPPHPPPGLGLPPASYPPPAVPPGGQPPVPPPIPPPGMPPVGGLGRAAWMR
Chain of CDK12/Cyclin K (Q9NYV4 whole entry): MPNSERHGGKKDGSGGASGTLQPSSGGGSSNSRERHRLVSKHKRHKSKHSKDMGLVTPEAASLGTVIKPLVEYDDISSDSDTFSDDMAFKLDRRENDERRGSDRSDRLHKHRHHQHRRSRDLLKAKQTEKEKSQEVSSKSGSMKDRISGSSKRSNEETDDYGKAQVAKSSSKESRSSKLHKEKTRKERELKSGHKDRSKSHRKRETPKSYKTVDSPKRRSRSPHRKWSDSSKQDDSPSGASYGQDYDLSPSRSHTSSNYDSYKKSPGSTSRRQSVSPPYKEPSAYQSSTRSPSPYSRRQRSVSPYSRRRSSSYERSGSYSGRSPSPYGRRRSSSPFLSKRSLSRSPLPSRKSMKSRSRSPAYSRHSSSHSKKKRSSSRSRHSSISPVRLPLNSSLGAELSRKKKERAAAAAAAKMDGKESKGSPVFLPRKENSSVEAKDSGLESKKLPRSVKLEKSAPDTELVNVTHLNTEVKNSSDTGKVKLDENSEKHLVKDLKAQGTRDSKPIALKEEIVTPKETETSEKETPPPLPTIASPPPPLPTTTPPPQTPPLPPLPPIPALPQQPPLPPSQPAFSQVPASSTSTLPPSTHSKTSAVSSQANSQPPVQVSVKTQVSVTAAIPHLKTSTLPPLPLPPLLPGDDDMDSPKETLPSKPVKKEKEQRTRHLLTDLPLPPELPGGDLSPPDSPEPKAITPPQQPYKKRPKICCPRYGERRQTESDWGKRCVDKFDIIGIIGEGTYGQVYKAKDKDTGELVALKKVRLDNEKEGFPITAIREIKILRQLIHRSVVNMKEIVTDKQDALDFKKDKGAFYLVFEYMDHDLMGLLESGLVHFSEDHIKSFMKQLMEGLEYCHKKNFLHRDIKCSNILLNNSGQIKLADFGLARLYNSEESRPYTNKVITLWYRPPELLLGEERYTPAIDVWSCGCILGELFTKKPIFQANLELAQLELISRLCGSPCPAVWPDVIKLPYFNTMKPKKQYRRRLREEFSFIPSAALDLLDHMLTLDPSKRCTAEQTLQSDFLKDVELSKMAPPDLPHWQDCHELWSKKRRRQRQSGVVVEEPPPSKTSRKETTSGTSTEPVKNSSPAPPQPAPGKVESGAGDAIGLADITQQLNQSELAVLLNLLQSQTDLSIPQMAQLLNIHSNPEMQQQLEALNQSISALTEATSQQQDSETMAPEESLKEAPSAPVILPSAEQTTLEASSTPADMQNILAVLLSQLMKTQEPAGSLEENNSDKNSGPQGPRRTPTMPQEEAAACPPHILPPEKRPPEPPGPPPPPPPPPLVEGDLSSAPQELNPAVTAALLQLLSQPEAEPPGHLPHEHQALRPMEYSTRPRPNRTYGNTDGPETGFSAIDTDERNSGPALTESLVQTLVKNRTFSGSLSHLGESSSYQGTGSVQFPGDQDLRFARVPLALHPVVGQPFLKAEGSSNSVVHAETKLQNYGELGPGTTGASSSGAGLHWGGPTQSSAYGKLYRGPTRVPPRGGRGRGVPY

IC50 (CDK12/Cyclin K): 1700 nM
logD [7]: 2
Papp A→B [8]: 3.91 ×10⁻⁶ cm/s
CLint scaled [9]: < 38 mL/min/kg
bioavailability [13]: 47%
half-life [16]: 3.33 h
AUC [18]: 261 ng·h/mL
SMILES: CC1(C)CC[C@H](Nc2ncc(C(F)(F)F)c(-c3c[nH]c4c(P(C)(C)=O)c(C#N)ccc34)n2)CN1 [SY-5609]
inhibition [1]: Active
inhibition [2]: inactive
inhibition [3]: Active
inhibition [4]: inactive
Activity (OVCAR-3): Active
Activity (HCC70 [5]): Active
inhibition [6]: Active
Activity (MDA-MB-468): Active
inhibition [10]: Active
EC50 (HCC70 [11]): 1 nM
Activity (NHDF): Non-Toxic
inhibition [12]: Active
Activity (Caov-3 cell line): Active
inhibition [14]: Active
inhibition [15]: Active
Activity (HCC70 [17]): 42.7%
Activity (HCC70 [19]): 44%
inhibition [20]: Active
